Compound activity from PubChem BioAssay.
Most compounds without a hit are left out; they make up all but 2.9% or so of the library.
core dimer inh – inhibitors of HCV core protein dimerization, primary screen, biochemical, TR-FRET, high-throughput | 300,000 tested, 0.33% active | inhibition, % at 5 µM | TR-FRET GST/Flag-core106 dimerization, 1536-well;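 active = inhibition above the mean of all tested compounds plus 3 SD, set per screening campaign, cut at about 45% in these data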
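System – GST-tagged and Flag-tagged HCV core protein residues 1-106 · Repeats – one well for each compound · Technique – TR-FRET 671 and 617 nm emission · Doses – one concentration, 5 µM, in 0.5% DMSO · Times – 4 h, 22.5 °C incubation · Also added – Eu donor and XL665 acceptor anti-tag antibodies · Measure – percent inhibition of core106 dimerization signal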
NS3 helicase inh – inhibitors of HCV NS3 helicase, primary screen, biochemical, Cy5 molecular beacon fluorescence; Hepatitis C virus NS3 helicase; NS3 helicase DNA unwinding; inhibition, % at 10.9 µM; 290,000 tested, 0.56% active;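 active = inhibition above the mean of all tested compounds plus 3 SD, set per campaign, cut at about 35% in these data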;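 also: 0% = DMSO wells and 100% = thioflavine S control wells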
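Compound dosing – single dose, 10.9 µM nominal final, DMSO 0.8% final · System – NS3 helicase fragment of HCV · Buffer or medium – MOPS pH 6.5, MgCl2, DTT, Tween20, BSA · Signal – Cy5 beacon fluorescence read at start and 1 h · Also added – annealed dual-labelled DNA beacon duplex, ATP-started · Schedule – 1 h at 25 °C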
PRMT1 inh – PRMT1 methyltransferase inhibitors, primary screen, biochemical, fluorescence polarization; recombinant PRMT1, activity-based probe fluorescence polarization; inhibition, % at 2.79 µM; 370,000 tested, 1.3% active;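 active = inhibition above about 21% made by adding two undisclosed values, limit read from the data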
ABHD5-PLIN5 inh – ABHD5-PLIN5 interaction inhibitors, primary screen, cell lysate, split luciferase complementation, luminescence | Split G. princeps luciferase complementation, 4 h | inhibition, % at 4 µM | Perilipin-5 (Homo sapiens) + 1-acylglycerol-3-phosphate O-acyltransferase ABHD5 (Homo … | 360,000 tested, 0.78% active;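 active = inhibition above the mean inhibition across every tested compound plus 3 SD, cut at about 22% in these data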;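 also: 0% = DMSO only wells and the 100% control is not disclosed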
Target sequence (Q00G26 whole entry, looked up): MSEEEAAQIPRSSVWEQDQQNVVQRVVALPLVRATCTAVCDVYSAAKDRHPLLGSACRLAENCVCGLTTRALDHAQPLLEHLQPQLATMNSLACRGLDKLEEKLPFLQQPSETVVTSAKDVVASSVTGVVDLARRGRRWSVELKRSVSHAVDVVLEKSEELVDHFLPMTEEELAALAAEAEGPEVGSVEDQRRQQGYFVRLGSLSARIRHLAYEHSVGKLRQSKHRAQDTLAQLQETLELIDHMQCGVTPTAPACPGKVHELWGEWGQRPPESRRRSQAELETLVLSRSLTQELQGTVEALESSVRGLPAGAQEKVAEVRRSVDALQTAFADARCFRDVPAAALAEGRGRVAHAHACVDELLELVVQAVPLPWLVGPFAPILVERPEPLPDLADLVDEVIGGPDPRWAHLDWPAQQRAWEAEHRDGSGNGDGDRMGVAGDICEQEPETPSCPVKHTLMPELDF
Target sequence (Q8WTS1 whole entry, looked up): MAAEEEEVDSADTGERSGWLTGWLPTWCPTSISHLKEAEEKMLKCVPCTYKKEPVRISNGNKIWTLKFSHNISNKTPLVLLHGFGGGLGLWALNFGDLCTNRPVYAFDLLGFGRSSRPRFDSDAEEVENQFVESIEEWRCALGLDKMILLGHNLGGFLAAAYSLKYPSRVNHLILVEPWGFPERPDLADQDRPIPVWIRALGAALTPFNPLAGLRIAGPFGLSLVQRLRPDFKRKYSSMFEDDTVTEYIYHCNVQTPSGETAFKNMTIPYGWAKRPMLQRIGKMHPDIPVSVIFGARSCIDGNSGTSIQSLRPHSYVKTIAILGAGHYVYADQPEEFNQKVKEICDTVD
A3A deaminase – APOBEC3A ssDNA deaminase inhibitors, primary screen, selectivity assay for APOBEC3G inhibitor project, biochemical, FAM/TAMRA oligo cleavage fluorescence. recombinant A3A, FAM/TAMRA ssDNA deamination fluorescence. inhibition, % at 20 µM. AID 493011, 2011. 330,000 tested, 0.41% active;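 active = at least 40% inhibition at 20 µM here, with at most 30% in a related deaminase screen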;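 also: plate controls were A3A with DMSO for no effect and wells lacking A3A enzyme for full effect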
APOBEC3G inh – APOBEC3G DNA deaminase inhibitors, primary screen, biochemical, fluorescence, single-stranded DNA substrate, uHTS; DNA dC->dU-editing enzyme APOBEC-3G (Homo sapiens), Q9HC16; recombinant A3G, ssDNA deamination FAM/TAMRA fluorescence; inhibition, % at 20 µM; 330,000 tested, 0.28% active; AID 493012, 2011;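 active = inhibition of at least 40% at 20 µM, with no more than 30% in the related APOBEC3A deaminase screen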;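 also: plate controls were DMSO wells with A3G for no effect and wells lacking A3G enzyme for full effect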
APOBEC3G confirm – APOBEC3G deaminase inhibitor retest, confirmation, biochemical, fluorescence, single-stranded DNA substrate, single concentration | shares compounds with APOBEC3G inh | recombinant A3G ssDNA deaminase, UDG/FAM-TAMRA fluorescence | inhibition, % at 20 µM | 890 tested, 72% active | AID 493152, 2011;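 active = inhibition reaching a set limit in any replicate at 20 µM, the limit being 80% of the first screen's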
UDG A3G counter – E. coli UDG inhibitors, confirmation, counter-screen for APOBEC3G inhibitor project, biochemical, single concentration, fluorescence, FAM/TAMRA oligo; 710 tested, under 10 active; AID 504715, 2011; shares compounds with APOBEC3G inh; UDG counterscreen; inhibition, % at 20 µM;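 active = compounds giving 40% or more inhibition at 20 µM in any one of the three replicates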;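 also: plate controls were DMSO wells with UDG and oligo for no effect and DMSO wells lacking both for full effect; inhibitors lower the FAM signal released by uracil excision and alkaline cleavage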
ABHD5-PLIN5 conf – ABHD5-PLIN5 interaction inhibitors, confirmation, biochemical, luminescence; shares compounds with ABHD5-PLIN5 inh; AID 651612, 2012; inhibition, % at 4 µM; 2,200 tested, 67% active; in the data active = inhibition above about 23%;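 also: 0% = DMSO vehicle wells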
HNF4 counter – HNF4 dimerization inhibitors, counter-screen for ABHD5-PLIN5 interaction inhibitor project, biochemical, split-luciferase complementation, luminescence; 2,200 tested, 77% active; inhibition, % at 4 µM; shares compounds with ABHD5-PLIN5 inh;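 active = mean inhibition across replicate wells exceeding the computed hit threshold, cut at about 13% in these data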;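 also: light from luciferase halves that rejoin when HNF4 fusion proteins dimerize; 0% = DMSO only wells and the 100% control is not given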
PRMT1 confirm – PRMT1 methyltransferase inhibitors, confirmation, biochemical, fluorescence polarization, triplicate | shares compounds with PRMT1 inh | recombinant His-PRMT1, activity-based probe fluorescence polarization | inhibition, % at 2.79 µM | 3,300 tested, 42% active;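 active = mean inhibition across replicates above the hit cutoff derived for the earlier primary screen, cut at about 22% in these data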
The depositor's hits bear a star; ! = repeats disagree.

What do the screens show for `COc1ccc(OC(=O)N2CCOCC2)cc1`?
core dimer inh: 7.8; NS3 helicase inh: 1.6; PRMT1 inh: -0.6; ABHD5-PLIN5 inh: 1.1; A3A deaminase: -4.2; APOBEC3G inh: -10.5

Results for CC(NCC(=O)NC(=O)NCCC1=CCCCC1)c1ccc(S(N)(=O)=O)cc1 (centres undefined) ?
PRMT1 inh: 5.6; ABHD5-PLIN5 inh: 9.1

Results for Cc1cc2c(c(=O)o1)[C@@]1(C(=O)N(C)c3ccccc31)C1=C(CC(C)(C)CC1=O)O2 ?
PRMT1 inh: -1.3

What do the screens show for `C[C@H]1C(C(=O)N(C)C2CCCCC2)=Cc2c(n(-c3ccc(F)cc3)c(=O)n2CCCOc2ccccc2)C=C1c1ccccc1`?
PRMT1 inh: 2.2

Results for O=S(=O)(/N=S1/CC=CCN1S(=O)(=O)c1ccccc1)c1ccccc1 (centres undefined) ?
core dimer inh: -5.3; NS3 helicase inh: 1.8; ABHD5-PLIN5 inh: 71.5*; A3A deaminase: -6.8; APOBEC3G inh: 62.3*; APOBEC3G confirm: 74.6*; UDG A3G counter: -2.7; ABHD5-PLIN5 conf: 60.0*; HNF4 counter: 101.3*

What do the screens show for `O=C(O)CCCC(=O)N1N=C(c2c(-c3ccccc3)c3cc(Cl)ccc3[nH]c2=O)CC1c1cccs1` (centres undefined)?
core dimer inh: -0.5; NS3 helicase inh: 25.4; PRMT1 inh: 4.2; ABHD5-PLIN5 inh: 8.9

What do the screens show for `Cc1cc(C)c2c(=O)n(CC(=O)Nc3cccc(Cl)c3C)sc2n1`?
core dimer inh: -3.1; NS3 helicase inh: -2.7; PRMT1 inh: 97.0*; ABHD5-PLIN5 inh: 48.2*; A3A deaminase: 7.0; APOBEC3G inh: 71.8*; APOBEC3G confirm: 82.9*; UDG A3G counter: -3.1; PRMT1 confirm: 92.1*

Results for O=c1oc2ccccc2n1Cc1cccc(C(F)(F)F)c1 ?
core dimer inh: 3.5; PRMT1 inh: -1.5; ABHD5-PLIN5 inh: -10.1; A3A deaminase: -2.5; APOBEC3G inh: -11.8

What do the screens show for `CCC(=O)NC1=C(Cl)C(=O)C(NC(=O)CC)=C(Cl)C1=O`?
NS3 helicase inh: 11.2; PRMT1 inh: 90.2*; ABHD5-PLIN5 inh: 44.7*; A3A deaminase: -4.0; APOBEC3G inh: 86.6*; APOBEC3G confirm: 95.7*; UDG A3G counter: -2.0; ABHD5-PLIN5 conf: 101.4*; HNF4 counter: 103.3*

How did COc1cc(N2C(=O)C=CC2=O)c(OC)cc1Cl do in these assays?
core dimer inh: 4.3; NS3 helicase inh: -8.4; PRMT1 inh: 89.5*; ABHD5-PLIN5 inh: 38.7*; A3A deaminase: -2.2; APOBEC3G inh: 43.4*; APOBEC3G confirm: 54.2*; UDG A3G counter: -1.1; ABHD5-PLIN5 conf: 43.9*; HNF4 counter: 104.0*

What do the screens show for `CCN(CC)CCOc1ccc(Br)cc1`?
core dimer inh: -3.4; NS3 helicase inh: -9.2; PRMT1 inh: -4.2; ABHD5-PLIN5 inh: 5.4; A3A deaminase: -4.3; APOBEC3G inh: -6.0

What do the screens show for `O=C(NCCCN1CCOCC1)c1sc2cc([N+](=O)[O-])ccc2c1Cl`?
core dimer inh: -9.7; NS3 helicase inh: 3.9; ABHD5-PLIN5 inh: 23.6*; A3A deaminase: -8.6; APOBEC3G inh: 58.3*; APOBEC3G confirm: 84.7*; UDG A3G counter: -2.2; ABHD5-PLIN5 conf: 5.1; HNF4 counter: 66.4*

Results for CC1=C(SCCC#N)S/C(=C2\SC(C)=C(SCCC#N)S2)S1 ?
core dimer inh: 0.0; NS3 helicase inh: 4.6; PRMT1 inh: 71.2*; ABHD5-PLIN5 inh: -2.3; A3A deaminase: 2.5; APOBEC3G inh: 69.0*; APOBEC3G confirm: 47.4*; UDG A3G counter: -2.9; PRMT1 confirm: 47.4*

How did Cc1ccc(-n2sc3ccccc3c2=O)cc1 do in these assays?
core dimer inh: -13.7; NS3 helicase inh: 2.7; PRMT1 inh: 75.7*; ABHD5-PLIN5 inh: 30.9*; A3A deaminase: 1.7; APOBEC3G inh: 76.9*; APOBEC3G confirm: 70.6*; UDG A3G counter: -3.9; ABHD5-PLIN5 conf: 10.1; HNF4 counter: 114.3*

How did COC(=O)[C@]12C[C@H](CC(=O)NCCCN3CCCC3=O)C(=O)N(Cc3ccc4c(c3)OCO4)C1=C[C@H](COCc1ccccc1)O[C@@H]2C do in these assays?
PRMT1 inh: -1.5

How did Cc1cc(C)c2c(=O)n(CC(=O)NC3CCCC3)sc2n1 do in these assays?
core dimer inh: 2.6; NS3 helicase inh: 4.0; PRMT1 inh: 83.4*; ABHD5-PLIN5 inh: 27.1*; A3A deaminase: -2.3; APOBEC3G inh: 51.3*; APOBEC3G confirm: 82.8*; UDG A3G counter: -0.9; ABHD5-PLIN5 conf: 32.9*; HNF4 counter: 106.8*; PRMT1 confirm: 88.8*

How did CN1CCc2cccc3c2[C@H]1Cc1ccc(O)c(O)c1-3 do in these assays?
core dimer inh: -11.0; NS3 helicase inh: -43.3; PRMT1 inh: 85.8*; ABHD5-PLIN5 inh: -3.5; A3A deaminase: -10.5; APOBEC3G inh: 50.8*!; APOBEC3G confirm: 102.7*; UDG A3G counter: -0.3; PRMT1 confirm: 38.2*

What do the screens show for `O=C(NCc1ccc(F)cc1)N1[C@H]2CC[C@@H]1C=C(c1ccc(F)cc1OCc1ccccc1)C2`?
PRMT1 inh: -3.9; ABHD5-PLIN5 inh: -9.7
